One may read the IC50 as the midpoint of a concentration-inhibition curve. The term Ki denotes the equilibrium dissociation constant of an inhibitor or competing ligand from its target.

Where “and” joins values, the source holds several entries; their conditions need not be identical. Equal values may be shown once.

Our source for the IC50 and Ki values is ChEMBL document CHEMBL1138849, “5-substituted tetrazoles as bioisosteres of carboxylic acids. Bioisosterism and mechanistic studies on glutathione reductase inhibitors as antimalarials” (J Med Chem, 2004).

One experiment has as its system Plasmodium falciparum. The experiment is described as follows: Inhibitory concentration against Plasmodium falciparum […]. Type of experiment: functional, organism-based. Particulars: FcB1/Columbia.
Experiment [1] concerns the target T1, Glutathione reductase, mitochondrial (Homo sapiens, UniProt P00390).
T1 sequence (P00390 whole entry): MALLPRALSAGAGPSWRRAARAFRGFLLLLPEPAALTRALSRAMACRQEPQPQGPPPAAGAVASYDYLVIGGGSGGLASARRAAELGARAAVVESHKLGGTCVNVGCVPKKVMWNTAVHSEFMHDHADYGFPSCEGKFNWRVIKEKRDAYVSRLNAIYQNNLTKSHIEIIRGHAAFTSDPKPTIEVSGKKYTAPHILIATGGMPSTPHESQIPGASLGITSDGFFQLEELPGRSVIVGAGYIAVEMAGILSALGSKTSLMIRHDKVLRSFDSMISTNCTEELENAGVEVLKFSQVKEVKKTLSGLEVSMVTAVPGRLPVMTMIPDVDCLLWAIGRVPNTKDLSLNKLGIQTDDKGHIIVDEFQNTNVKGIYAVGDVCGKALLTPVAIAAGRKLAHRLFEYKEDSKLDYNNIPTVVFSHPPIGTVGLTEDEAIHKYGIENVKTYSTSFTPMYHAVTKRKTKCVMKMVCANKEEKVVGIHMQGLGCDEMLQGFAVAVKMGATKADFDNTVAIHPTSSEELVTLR
Description: Inhibitory concentration against human glutathione reductase. An outline of the steps:
(§1)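 Recombinant GR (human or P. falciparum) in 100 mM potassium phosphate pH 7.0, 200 mM KCl, 100 μM NADPH, 1 mM GSSG, with 1% final DMSO. Started with 8 milliunits of enzyme. Initial rates of NADPH oxidation read at 340 nm. […] A second set of standard assays used 200 μM GSSG.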

Another experiment concerns the target Glutathione reductase (Plasmodium falciparum 3D7, UniProt O15770). Description: Inhibitory concentration against Plasmodium falciparum glutathione reductase. An outline of the steps: as §1
Experiment [2] has as its target Glutathione reductase (Plasmodium falciparum) (UniProt Q94655). Description: Inhibitory concentration against Plasmodium falciparum glutathione reductase.
Experiment [3] has as its target T1, Glutathione reductase, mitochondrial. Description: Inhibitory concentration against human glutathione reductase in the presence of 200 uM exogenous NADP.
The target is the same in experiment [4]. Description: Inhibitory concentration against human glutathione reductase in the absence of glucose-6-phosphate dehydrogenase (G6PDH). An outline of the steps: as §1
The target is the same in experiment [5]. The experiment is described as follows: Inhibitory concentration against human glutathione reductase (In presence of glutathione disulfide).
For experiment [6] the target is unchanged. The experiment is described as follows: Inhibitory concentration against human glutathione reductase (In presence of NADPH).

Sequence of Glutathione reductase (O15770 whole entry): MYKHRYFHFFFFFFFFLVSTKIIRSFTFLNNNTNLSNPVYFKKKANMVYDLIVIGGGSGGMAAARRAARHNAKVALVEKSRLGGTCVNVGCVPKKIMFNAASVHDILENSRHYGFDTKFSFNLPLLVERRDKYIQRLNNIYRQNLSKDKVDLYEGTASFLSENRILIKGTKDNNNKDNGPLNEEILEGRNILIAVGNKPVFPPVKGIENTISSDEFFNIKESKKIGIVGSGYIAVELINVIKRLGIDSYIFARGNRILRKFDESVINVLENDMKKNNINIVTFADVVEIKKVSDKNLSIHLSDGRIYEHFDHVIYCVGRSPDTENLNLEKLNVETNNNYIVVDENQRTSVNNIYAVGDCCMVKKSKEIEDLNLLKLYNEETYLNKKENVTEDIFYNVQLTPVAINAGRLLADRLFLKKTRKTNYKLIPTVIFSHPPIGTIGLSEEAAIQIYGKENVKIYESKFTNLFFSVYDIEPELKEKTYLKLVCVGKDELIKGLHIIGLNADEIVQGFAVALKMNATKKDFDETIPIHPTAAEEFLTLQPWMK
Sequence of Glutathione reductase (Plasmodium falciparum) (Q94655 whole entry, looked up): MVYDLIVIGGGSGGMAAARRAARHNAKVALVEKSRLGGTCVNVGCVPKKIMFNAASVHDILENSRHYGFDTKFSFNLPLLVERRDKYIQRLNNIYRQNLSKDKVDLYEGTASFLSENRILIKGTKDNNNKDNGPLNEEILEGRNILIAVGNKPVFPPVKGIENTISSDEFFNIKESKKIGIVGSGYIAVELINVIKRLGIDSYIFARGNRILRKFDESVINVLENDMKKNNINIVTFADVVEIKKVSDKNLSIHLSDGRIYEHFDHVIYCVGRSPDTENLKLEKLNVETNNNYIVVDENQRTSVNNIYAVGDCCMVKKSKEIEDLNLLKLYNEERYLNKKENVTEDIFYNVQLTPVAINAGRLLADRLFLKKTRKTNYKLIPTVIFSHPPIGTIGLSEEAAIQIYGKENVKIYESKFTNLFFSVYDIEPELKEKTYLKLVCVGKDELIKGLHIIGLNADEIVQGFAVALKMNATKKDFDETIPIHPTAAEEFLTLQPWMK

In the experiment on Plasmodium falciparum, `CC1=C(CCCC(=O)NCCC#N)C(=O)c2ccccc2C1=O` showed an IC50 of 1.8 µM.
The same measure, in the same setting: with `CC1=C(CCCCCC(=O)OCCN(C)C)C(=O)c2ccccc2C1=O` the figure was 12.6 µM.
For the compound `CN(C)c1ccc2nc3ccc(=[N+](C)C)cc-3sc2c1` [METHYLENE BLUE ANHYDROUS], the IC50 stood at 16 µM in experiment [1] and 6.4 µM against Glutathione reductase.
Regarding `CC1=C(CCCCCC(=O)O)C(=O)c2ccccc2C1=O`, the Ki in experiment [2] was found to be 3.7 µM; at Glutathione reductase, 3.6 µM. Also, the IC50 in experiment [1] is 3.2 µM; in experiment [3], 2.7 µM; in the experiment with Plasmodium falciparum it was 3.5 µM; in experiment [4], 2.7 µM and 1.8 µM; at Glutathione reductase, 4.5 µM.
Take `CC1=C(CCCCc2nnnn2CCC#N)C(=O)c2ccccc2C1=O`: the IC50 in experiment [1] came out at 27 µM; with Plasmodium falciparum it was 1.4 µM; at Glutathione reductase it was 10.8 µM.
As to `CC1=C(CCCc2nnnn2CCC#N)C(=O)c2ccccc2C1=O`, in the experiment with Plasmodium falciparum, the IC50 was found to be 0.9 µM.
Same read-out and setting: with `CC1=C(CCCCCc2nnnn2CCC#N)C(=O)c2ccccc2C1=O` the figure was 1.1 µM.
As to `CC1=C(CCCCC(=O)NCCC#N)C(=O)c2ccccc2C1=O`, the figures for the IC50 (in experiment [1]; in the experiment on Plasmodium falciparum; on Glutathione reductase) were 22.7 µM, 1.5 µM and 57 µM, respectively.
The compound `CC1=C(CCCCCC(=O)NCCC#N)C(=O)c2ccccc2C1=O` had an IC50 in the experiment on Plasmodium falciparum of 1 µM.
Same read-out and setting: for `CC1=C(CCCCC(=O)O)C(=O)c2ccccc2C1=O` the value was 4 µM.
Take `CC1=CC(=O)c2ccccc2C1=O` [MENADIONE]: the Ki came to 12.1 µM in experiment [5] and 16.1 µM in experiment [6].
